In ChEMBL document CHEMBL4251655 (Eur J Med Chem, 2018):

How the values were obtained:
[1] = molecular target: Tyrosine-protein kinase BTK (Homo sapiens) (UniProt Q06187); test: Inhibition of recombinant full length human His-tagged BTK expressed in baculovirus expression system at 1 uM relative to control
Summary of the method: (§1)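 Forty-kinase selectivity panel; each compound tested at a single 1 µM concentration in the presence of 1 mM ATP; result given as percent inhibition.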

[2] = molecular target: Calcium/calmodulin-dependent protein kinase type II subunit alpha (Homo sapiens) (UniProt Q9UQM7); test: Inhibition of recombinant full length human His-tagged CAMK2A expressed in baculovirus expression system at 1 uM relative to control; summary of the method: as §1
Sequence of Calcium/calmodulin-dependent protein kinase type II subunit alpha (Homo sapiens) (Q9UQM7 whole entry, the tested form may be a part): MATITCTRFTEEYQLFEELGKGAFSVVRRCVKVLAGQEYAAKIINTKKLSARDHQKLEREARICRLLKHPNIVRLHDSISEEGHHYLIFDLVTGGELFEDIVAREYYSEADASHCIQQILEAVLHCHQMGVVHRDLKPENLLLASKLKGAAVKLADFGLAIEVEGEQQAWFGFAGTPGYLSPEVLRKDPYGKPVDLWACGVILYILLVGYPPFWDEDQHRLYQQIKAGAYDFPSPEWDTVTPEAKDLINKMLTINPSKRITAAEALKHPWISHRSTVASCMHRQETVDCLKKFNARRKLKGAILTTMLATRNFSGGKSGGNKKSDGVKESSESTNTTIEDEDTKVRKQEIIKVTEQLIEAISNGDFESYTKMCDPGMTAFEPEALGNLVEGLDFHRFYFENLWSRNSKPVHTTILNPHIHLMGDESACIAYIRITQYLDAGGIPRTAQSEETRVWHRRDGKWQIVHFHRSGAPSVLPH

[3] = molecular target: High affinity nerve growth factor receptor (Homo sapiens) (UniProt P04629); test: Inhibition of recombinant human His-tagged NTRK1 (526 to 838 residues) expressed in baculovirus expression system at 1 uM relative to control; summary of the method: as §1
Sequence of High affinity nerve growth factor receptor (Homo sapiens) (P04629 33-796 limits assumed): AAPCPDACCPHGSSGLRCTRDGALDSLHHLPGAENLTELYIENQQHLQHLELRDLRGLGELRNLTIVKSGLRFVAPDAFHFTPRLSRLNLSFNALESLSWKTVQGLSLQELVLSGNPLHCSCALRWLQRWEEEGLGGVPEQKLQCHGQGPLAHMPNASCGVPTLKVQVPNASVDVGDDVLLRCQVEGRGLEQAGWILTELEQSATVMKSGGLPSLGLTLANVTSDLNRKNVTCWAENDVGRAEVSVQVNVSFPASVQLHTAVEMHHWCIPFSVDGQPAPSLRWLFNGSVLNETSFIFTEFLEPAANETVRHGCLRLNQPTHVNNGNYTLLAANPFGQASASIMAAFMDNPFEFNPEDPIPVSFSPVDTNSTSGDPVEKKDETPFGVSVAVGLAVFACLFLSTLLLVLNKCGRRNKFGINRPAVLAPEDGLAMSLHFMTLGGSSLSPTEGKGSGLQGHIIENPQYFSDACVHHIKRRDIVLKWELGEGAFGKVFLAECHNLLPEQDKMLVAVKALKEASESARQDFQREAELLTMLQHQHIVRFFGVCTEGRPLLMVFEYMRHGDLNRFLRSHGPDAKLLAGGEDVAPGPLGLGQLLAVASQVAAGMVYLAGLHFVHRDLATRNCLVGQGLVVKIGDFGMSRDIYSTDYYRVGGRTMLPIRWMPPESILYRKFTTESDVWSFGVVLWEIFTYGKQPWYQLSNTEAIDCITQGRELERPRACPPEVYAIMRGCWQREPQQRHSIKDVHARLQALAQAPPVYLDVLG

[4] = molecular target: Serine/threonine-protein kinase pim-2 (Homo sapiens) (UniProt Q9P1W9); test: Inhibition of recombinant human full length GST-tagged PIM2 expressed in baculovirus expression system at 1 uM relative to control; summary of the method: as §1
Sequence of Serine/threonine-protein kinase pim-2 (Homo sapiens) (Q9P1W9 whole entry, looked up): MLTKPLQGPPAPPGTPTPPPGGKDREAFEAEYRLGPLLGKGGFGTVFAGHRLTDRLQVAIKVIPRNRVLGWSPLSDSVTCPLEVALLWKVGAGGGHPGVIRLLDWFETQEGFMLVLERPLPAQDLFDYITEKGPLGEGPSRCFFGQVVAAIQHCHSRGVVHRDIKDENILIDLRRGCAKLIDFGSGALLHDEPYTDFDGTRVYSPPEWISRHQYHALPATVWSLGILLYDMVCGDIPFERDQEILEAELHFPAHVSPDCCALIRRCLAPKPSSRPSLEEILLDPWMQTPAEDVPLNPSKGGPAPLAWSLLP

[5] = molecular target: Proto-oncogene tyrosine-protein kinase Src (Homo sapiens) (UniProt P12931); test: Inhibition of recombinant human full length His-tagged SRC expressed in baculovirus expression system at 1 uM relative to control; summary of the method: as §1
Sequence of Proto-oncogene tyrosine-protein kinase Src (Homo sapiens) (P12931 2-536 limits assumed): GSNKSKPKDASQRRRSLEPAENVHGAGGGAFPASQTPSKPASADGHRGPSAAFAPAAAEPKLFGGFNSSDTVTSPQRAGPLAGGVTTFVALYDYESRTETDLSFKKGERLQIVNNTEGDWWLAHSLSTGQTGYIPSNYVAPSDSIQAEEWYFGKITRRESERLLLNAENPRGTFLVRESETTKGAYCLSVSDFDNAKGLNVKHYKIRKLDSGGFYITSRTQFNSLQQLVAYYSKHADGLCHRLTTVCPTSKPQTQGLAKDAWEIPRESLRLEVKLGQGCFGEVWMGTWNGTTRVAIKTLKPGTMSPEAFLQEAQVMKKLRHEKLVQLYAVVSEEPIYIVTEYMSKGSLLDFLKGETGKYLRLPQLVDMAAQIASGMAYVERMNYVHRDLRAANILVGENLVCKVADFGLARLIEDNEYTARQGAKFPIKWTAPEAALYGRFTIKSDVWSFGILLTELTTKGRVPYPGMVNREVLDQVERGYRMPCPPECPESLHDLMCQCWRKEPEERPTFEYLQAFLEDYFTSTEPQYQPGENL

[6] = molecular target: T1, Serine/threonine-protein kinase TAO2 (Homo sapiens) (UniProt Q9UL54); test: Inhibition of recombinant human GST-tagged TAOK2 expressed in baculovirus expression system at 1 uM relative to control; summary of the method: as §1
T1 sequence (whole entry): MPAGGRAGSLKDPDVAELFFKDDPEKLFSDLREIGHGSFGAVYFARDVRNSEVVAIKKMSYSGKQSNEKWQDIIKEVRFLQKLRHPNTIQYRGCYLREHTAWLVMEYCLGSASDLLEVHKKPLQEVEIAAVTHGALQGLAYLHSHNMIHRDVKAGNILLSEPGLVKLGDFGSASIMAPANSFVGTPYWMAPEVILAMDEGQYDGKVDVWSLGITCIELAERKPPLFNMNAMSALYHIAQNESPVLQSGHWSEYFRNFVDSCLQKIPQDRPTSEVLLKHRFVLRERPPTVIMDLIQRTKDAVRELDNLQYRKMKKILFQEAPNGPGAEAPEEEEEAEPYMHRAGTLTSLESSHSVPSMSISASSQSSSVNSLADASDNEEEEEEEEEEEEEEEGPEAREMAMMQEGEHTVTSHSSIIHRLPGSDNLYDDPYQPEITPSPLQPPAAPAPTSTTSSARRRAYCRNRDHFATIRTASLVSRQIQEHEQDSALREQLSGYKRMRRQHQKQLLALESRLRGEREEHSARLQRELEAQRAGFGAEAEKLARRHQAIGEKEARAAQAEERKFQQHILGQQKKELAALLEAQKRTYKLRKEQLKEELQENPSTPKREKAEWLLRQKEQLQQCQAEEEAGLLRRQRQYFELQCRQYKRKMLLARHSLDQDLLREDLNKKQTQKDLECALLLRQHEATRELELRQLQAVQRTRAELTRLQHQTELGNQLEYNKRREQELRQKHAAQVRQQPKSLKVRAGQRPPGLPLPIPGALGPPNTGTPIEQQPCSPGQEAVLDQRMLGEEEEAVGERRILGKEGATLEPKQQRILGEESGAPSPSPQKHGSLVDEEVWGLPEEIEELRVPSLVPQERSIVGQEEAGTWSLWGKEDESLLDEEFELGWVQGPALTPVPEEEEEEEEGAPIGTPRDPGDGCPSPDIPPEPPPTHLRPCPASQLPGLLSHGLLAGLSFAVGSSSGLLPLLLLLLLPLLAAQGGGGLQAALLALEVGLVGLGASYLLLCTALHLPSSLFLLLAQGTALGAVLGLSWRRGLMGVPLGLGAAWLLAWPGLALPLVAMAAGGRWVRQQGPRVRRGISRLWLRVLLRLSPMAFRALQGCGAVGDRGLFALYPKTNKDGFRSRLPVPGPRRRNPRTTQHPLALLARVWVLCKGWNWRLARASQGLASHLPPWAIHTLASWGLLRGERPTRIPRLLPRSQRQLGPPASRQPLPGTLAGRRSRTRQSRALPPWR

Sequence of Tyrosine-protein kinase BTK (Homo sapiens) (Q06187 whole entry): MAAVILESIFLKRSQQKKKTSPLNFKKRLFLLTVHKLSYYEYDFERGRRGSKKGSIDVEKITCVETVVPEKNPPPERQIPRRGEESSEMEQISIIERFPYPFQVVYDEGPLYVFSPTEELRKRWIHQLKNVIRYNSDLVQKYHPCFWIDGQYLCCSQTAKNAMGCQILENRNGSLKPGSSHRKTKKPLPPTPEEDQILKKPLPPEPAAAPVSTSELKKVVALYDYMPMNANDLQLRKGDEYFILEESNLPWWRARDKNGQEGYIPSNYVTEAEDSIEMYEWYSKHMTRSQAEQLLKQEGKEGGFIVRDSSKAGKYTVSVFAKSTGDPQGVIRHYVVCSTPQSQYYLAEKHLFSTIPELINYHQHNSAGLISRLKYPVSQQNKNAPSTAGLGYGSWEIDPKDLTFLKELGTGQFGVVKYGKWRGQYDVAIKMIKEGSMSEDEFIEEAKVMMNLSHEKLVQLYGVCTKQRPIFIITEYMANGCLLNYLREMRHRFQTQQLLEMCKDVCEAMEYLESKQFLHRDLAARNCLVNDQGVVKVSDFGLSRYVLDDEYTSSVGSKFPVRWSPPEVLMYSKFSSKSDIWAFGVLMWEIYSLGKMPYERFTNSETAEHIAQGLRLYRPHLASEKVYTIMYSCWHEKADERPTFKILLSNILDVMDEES

Row | inhibition [1] [%] | inhibition [2] [%] | inhibition [3] [%] | inhibition [4] [%] | inhibition [5] [%] | inhibition [6] [%] | SMILES
1 | 0 | 13 | -1 | 3 | 1 | -3 | COc1cc(C)c(S(N)(=O)=O)cc1C(=O)Nc1cccc(-c2nncn2C(C)C)n1
2 | 5 | 3 | -3 | 5 | -1 | 2 | COc1cc(C)c(S(C)(=O)=O)cc1C(=O)Nc1cccc(-c2nncn2C(C)C)n1
3 | -4 | 6 | 5 | 0 | 8 | 17 | COc1cc(C)c(C(N)=O)cc1C(=O)Nc1cccc(-c2nncn2C(C)C)n1
4 | -3 | 12 | 20 | 2 | 4 | -1 | COc1ccc(S(N)(=O)=O)cc1C(=O)Nc1cccc(-c2nncn2C(C)C)n1
5 | 0 | -3 | 12 | 2 | 3 | 0 | COc1ccc(S(C)(=O)=O)cc1C(=O)Nc1cccc(-c2nncn2C(C)C)n1
6 | -5 | 6 | 12 | -1 | 7 | 11 | COc1ccc(C(N)=O)cc1C(=O)Nc1cccc(-c2nncn2C(C)C)n1
